# Experimental data taken from publication PMC2859677 (Journal of medicinal chemistry, 2010).
# Assays:
# [1] = target: T1, TLR2 (Homo sapiens, UniProt O60603); assay: NF-κB induction; type: cell-based
# Procedure, shortened: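 HEK293 cells stably transfected with TLR2, MD2, CD14 and a secreted alkaline phosphatase (sAP) reporter under NF-κB/AP-1 promoters. Cells were kept in selection medium with zeocin and normocin. They were grown in 384-well plates to confluency, then given graded concentrations of stimuli. Supernatant sAP, taken as proportional to NF-κB induction, was read at 620 nm with an alkaline phosphatase-specific chromogen in detection medium.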
# Target sequence in this assay (O60603 21-784): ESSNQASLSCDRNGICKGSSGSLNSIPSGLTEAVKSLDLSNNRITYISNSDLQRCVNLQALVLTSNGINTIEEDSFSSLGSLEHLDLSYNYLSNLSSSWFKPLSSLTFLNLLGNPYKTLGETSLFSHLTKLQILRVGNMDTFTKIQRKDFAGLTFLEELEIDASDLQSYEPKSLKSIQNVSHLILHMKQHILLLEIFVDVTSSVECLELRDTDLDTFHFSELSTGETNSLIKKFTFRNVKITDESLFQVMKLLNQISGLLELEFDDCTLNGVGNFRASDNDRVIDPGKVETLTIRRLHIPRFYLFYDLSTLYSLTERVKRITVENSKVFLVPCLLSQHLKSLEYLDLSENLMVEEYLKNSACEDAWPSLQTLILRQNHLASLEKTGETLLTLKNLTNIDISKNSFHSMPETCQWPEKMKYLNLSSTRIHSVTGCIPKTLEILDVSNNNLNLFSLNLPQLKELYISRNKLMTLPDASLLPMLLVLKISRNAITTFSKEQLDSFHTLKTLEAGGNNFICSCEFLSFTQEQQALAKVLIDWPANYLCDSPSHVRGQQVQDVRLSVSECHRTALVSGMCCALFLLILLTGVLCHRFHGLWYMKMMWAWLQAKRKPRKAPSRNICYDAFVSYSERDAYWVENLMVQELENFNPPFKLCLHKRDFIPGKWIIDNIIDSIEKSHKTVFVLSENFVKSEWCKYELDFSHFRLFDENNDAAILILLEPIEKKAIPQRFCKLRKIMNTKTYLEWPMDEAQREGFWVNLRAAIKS
# Target sequence in this assay (Q9Y2C9 32-796 partner): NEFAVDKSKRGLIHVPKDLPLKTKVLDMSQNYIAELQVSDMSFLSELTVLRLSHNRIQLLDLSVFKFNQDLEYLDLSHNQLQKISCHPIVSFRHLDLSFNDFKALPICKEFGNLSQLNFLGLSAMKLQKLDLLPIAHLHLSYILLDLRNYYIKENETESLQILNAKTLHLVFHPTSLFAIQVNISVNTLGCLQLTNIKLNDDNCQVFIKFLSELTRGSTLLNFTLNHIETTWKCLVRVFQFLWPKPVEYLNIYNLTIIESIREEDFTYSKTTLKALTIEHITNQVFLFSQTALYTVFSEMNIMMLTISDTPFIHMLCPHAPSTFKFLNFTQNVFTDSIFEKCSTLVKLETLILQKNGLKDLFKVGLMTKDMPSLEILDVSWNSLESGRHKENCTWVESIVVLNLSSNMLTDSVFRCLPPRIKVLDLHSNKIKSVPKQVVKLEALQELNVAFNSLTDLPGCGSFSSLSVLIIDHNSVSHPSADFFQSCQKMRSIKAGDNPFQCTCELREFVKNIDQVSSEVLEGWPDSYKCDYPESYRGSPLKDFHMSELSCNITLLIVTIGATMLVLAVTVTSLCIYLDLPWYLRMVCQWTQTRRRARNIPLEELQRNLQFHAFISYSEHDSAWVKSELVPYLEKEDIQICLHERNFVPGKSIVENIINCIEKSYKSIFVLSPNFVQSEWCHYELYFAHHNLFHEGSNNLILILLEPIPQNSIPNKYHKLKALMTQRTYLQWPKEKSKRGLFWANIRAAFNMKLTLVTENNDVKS
# [2] = target: T1, TLR2; assay: Test of compounds as TLR2 receptor antagonists; type: cell-based
# Target sequence in this assay (O60603 21-784): as the sequence (O60603 21-784) above
# [3] = test system: patients with inoperable carcinoma of the pancreas; details: single intraoperative 20–30 μg intratumoral injection; cited from earlier work
# [4] = test system: rabbits; assay: Fever response / acute toxicity in rabbits; type: in vivo, rabbit; details: dose of 100 ng/kg, manuscript in preparation
# [5] = test system: murine cells; details: cited from earlier work
Compound,TLR2 agonistic activity (in words) ([1]; human TLR2 reporter gene assay),Activity as TLR2 receptor antagonist [2],further results
"CCCCCCCCCCCCCCCC(=O)OC[C@H](CSCCN)OC(=O)CCCCCCCCCCCCCCC [Compound 6a, (R)-3-(2-aminoethylthio)propane-1,2-diyl dipalmitate]",weakly active,inactive,IC50 [1]: 1000 nM
"CCCCCCCCCCCCCCCC(=O)OC[C@@H](CSCCN)OC(=O)CCCCCCCCCCCCCCC [Compound 6b, (S)-3-(2-aminoethylthio)propane-1,2-diyl dipalmitate]",completely inactive,inactive,
"CCCCCCCCCCCCCCCC(=O)OC[C@@H](CSCCNC(=O)[C@H](N)CO)OC(=O)CCCCCCCCCCCCCCC [Compound 8b, (S)-3-(2-((R)-2-amino-3-hydroxypropanamido)ethylthio)propane-1,2-diyl dipalmitate]",only 8a was active,,
"CCCCCCCCCCCCCCCC(=O)OC[C@H](CSC[C@H](N)C(=O)OC)OC(=O)CCCCCCCCCCCCCCC [Compound 11, (R)-3-((R)-2-amino-3-methoxy-3-oxopropylthio)propane-1,2-diyl dipalmitate]",weakly TLR2-agonistic,,
"CCCCCCCCCCCCCCCC(=O)OC[C@H](COCC(N)C(=O)N[C@@H](CO)C(=O)OC)OC(=O)CCCCCCCCCCCCCCC (stereo partly drawn) [Compound 21a, (S)-3-(2-amino-3-((S)-3-hydroxy-1-methoxy-1-oxopropan-2-ylamino)-3-oxopropoxy)propane-1,2-diyl dipalmitate]",,inactive,
"CCCCCCCCCCCCCCCC(=O)OC[C@H](COCC(N)C(=O)N[C@H](CO)C(=O)OC)OC(=O)CCCCCCCCCCCCCCC (stereo partly drawn) [Compound 21b, (S)-3-(2-amino-3-((R)-3-hydroxy-1-methoxy-1-oxopropan-2-ylamino)-3-oxopropoxy)propane-1,2-diyl dipalmitate]",,inactive,TLR2 agonistic activity (in words) ([1]; at the highest concentration tested): inactive
"CCCCCCCCCCCCCCCCOC[C@H](CSC[C@H](N)C(=O)N[C@@H](CO)C(=O)OC)OCCCCCCCCCCCCCCCC [Compound 28, (S)-methyl 2-((R)-2-amino-3-((R)-2,3-bis(hexadecyloxy)propylthio)propanamido)-3-hydroxypropanoate]",entirely inactive,inactive,
"CCCCCCCCCCCCCCCC(=O)N[C@H](COC(=O)CCCCCCCCCCCCCCC)CSC[C@H](N)C(=O)N[C@@H](CO)C(=O)OC.O=C(O)C(F)(F)F [Compound 37, (R)-3-((R)-2-amino-3-((S)-3-hydroxy-1-methoxy-1-oxopropan-2-ylamino)-3-oxopropylthio)-2-palmitamidopropyl palmitate]",partially active,inactive,TLR2 agonistic activity relative to reference lipopeptide PAM2CSK4 ([1]; compared with PAM2CSK4): weaker by about three orders of magnitude
"CCCCCCCCCCCCCCCC(=O)NC[C@H](CSC[C@H](N)C(=O)N[C@@H](CO)C(=O)OC)NC(=O)CCCCCCCCCCCCCCC [Compound 45, (S)-methyl 2-((R)-2-amino-3-((R)-2,3-dipalmitamidopropylthio)-propanamido)-3-hydroxypropanoate]",completely inactive,inactive,
MALP-2,,,Efficacy (survival) [3]: efficacious in prolonging survival; Tolerability [3]: well-tolerated
lipopolysaccharide [LPS],,,Fever response [4]: robust fever response; Secretion of chemokines [5]: potently induced the secretion of a similar pattern of chemokines
